Series [1] relates to xenograft model of colon cancer. The conditions noted are these: cited from earlier work.
Another series concerns MDA-MB-231 xenografts. As to the kind of experiment: Xenograft model of TNBC, tumor growth. The format is in vivo, SCID mice. The conditions noted are these: 10 mg/kg iv twice a week for 2 weeks, vs vehicle control. The essentials: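 Female SCID mice (7–8 weeks) given s.c. rear-flank 1×10^6 MDA-MB-231 cells in 0.1 mL 50% Matrigel. At 100 mm3, randomized (eight per group). Dosed via tail vein twice weekly for 2 weeks with free or SMA-micelle test compound, or vehicle (100 μL; SMA in NaOH, pH 7.4). Tumor volume (L×W×H) by electronic calipers, two independent measurements bi-weekly. Euthanized day 24.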

The subject of the next series is TNBC cell lines. The conditions noted are these: cited from earlier work.

On to `COc1cc(C=C2CN(C)CC(=Cc3cc(OC)c(OC)c(OC)c3)C2=O)cc(OC)c1OC` [RL71, 3,5-bis(3,4,5-trimethoxybenzylidene)-1-methylpiperidine-4-one], for which the body weight entry in series [1] (4 mg/kg, after 15 days) is “nonsignificant loss of body weight”. Besides, the tumor growth result in series [1] (4 mg/kg/day intraperitoneally for 14 days) is listed as “significantly suppressed tumor growth”; in the series on MDA-MB-231 xenografts it was “unable to suppress tumor growth”. Besides, the “liver or spleen weight” value in series [1] (intraperitoneal administration for 2 weeks) is recorded as “did not alter liver or spleen weight”. In series [1] (over 15 days, 4 mg/kg/day ip), the “growth rate of colon tumors following treatment” value was 400%. Also, the “apoptosis and cell cycle effect” value with TNBC cell lines (1 µM, several TNBC cell lines) is “induced apoptosis and elicited G2/M phase cell cycle arrest”. In addition, the “cytotoxic potency relative to curcumin” value with TNBC cell lines (greater than curcumin) is 20 fold.

The values above are taken from PMC5634372 (International Journal of Nanomedicine, 2017).
